# Source: PubChem (Sanford-Burnham Center for Chemical Genomics)
# Apaf1 activ: activators of human Apaf-1 apoptosome, primary screen, biochemical, DEVD-Rh110 fluorescence, uHTS | Apaf-1 apoptosome caspase-3 activation; hits give low values | activity change, negative = activation, % at 20 µM | hit rate 0.31% among 330,000;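 active = activity change at or below -40% at 20 µM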
# Target sequence (O14727 whole entry, looked up): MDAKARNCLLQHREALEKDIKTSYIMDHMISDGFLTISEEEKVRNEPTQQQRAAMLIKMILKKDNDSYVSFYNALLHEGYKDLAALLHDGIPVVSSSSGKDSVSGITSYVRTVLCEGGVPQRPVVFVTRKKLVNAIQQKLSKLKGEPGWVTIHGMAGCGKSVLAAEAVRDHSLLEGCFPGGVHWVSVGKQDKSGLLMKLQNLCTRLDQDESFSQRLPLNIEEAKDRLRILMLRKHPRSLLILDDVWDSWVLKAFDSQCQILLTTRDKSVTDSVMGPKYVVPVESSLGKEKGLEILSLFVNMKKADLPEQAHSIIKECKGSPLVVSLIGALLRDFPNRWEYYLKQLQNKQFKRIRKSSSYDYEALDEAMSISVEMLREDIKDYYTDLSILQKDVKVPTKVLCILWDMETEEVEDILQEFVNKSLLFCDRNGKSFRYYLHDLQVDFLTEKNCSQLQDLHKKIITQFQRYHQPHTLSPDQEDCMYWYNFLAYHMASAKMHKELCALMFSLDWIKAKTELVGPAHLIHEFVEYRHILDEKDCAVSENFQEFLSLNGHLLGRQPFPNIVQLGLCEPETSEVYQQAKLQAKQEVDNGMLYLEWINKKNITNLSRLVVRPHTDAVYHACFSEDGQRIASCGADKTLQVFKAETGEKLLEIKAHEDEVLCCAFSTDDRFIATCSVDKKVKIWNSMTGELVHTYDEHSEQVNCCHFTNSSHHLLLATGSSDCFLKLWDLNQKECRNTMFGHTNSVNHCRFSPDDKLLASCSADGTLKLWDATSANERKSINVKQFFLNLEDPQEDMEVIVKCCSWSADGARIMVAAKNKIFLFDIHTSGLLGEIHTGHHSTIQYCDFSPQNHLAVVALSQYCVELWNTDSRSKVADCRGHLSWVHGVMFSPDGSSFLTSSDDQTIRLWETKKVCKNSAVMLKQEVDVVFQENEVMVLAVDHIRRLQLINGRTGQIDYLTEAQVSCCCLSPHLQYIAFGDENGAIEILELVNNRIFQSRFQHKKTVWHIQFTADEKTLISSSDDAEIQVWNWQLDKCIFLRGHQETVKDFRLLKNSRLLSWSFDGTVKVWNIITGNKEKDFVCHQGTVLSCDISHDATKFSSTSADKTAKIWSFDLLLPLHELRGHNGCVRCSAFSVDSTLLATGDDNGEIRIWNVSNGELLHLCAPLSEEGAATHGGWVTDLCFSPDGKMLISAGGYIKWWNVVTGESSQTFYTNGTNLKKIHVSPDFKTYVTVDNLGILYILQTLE
#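 Assay system – biochemical Apaf-1 apoptosome reconstitution · Medium – 20 mM HEPES buffer, pH 7.5, containing CHAPS and BSA · Incubation – 30 min preincubation, 50 min reaction, room temperature · Measured by – Caspase-3-released Rh110 fluorescence, 540 nm emission, 480 nm excitation · Read-out – Caspase-3 cleavage activity downstream of Apaf-1 activation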
# Rh110 interf act: Rh110 fluorescence interference by putative Apaf-1 activators, confirmation, artefact control for Apaf-1 activator project, biochemical, 20 µM; shares compounds with Apaf1 activ; quenched caspase reaction, Ex480/Em540; 980 tested, under 10 active; fluorescence interference (activity change), % at 20 µM, hits read low;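 active = mean activity change at or below -40% when tested at 20 µM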
# Apaf-1 act conf: Apaf-1 activators, single-dose retest, confirmation, biochemical, fluorescence, DEVD-Rh110, 20 µM | activity change, negative = activation, % at 20 µM | reconstituted apoptosome caspase-3 activity; hits give low values | hit rate 5% among 980 | shares compounds with Apaf1 activ;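 active = mean activity change at or below -40%, meaning activation of 40% or more, at 20 µM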
# Apaf1 act interf: fluorescence interference of Apaf-1 activator hits, dose response, artefact control for Apaf-1 activator project | fluorescence interference counterscreen, Apaf-1 activator assay | 55 tested, under 10 active | EC50, µM | shares compounds with Apaf1 activ; call rule not given here
# Starred values were filed as active, the others as inactive. Not all results are given here.
SMILES,Apaf1 activ,others
Cc1ccc(S(=O)(=O)/N=C2\C(=O)c3ccccc3C([O-])=C2n2cc[n+](CCC(C)C)c2)cc1,57.1,
Cc1cc(N2CCCCC2)nc(N2CCOCC2)n1,-56.7*,Rh110 interf act=5.9;Apaf-1 act conf=10.4
Cc1[nH]c(=O)[nH]c(=O)c1S(=O)(=O)N1CCN(c2ccccc2F)CC1,-517.3*,Rh110 interf act=-0.4;Apaf-1 act conf=-2.7
O=C(Cn1nnc(-c2ccccc2)n1)N/N=C/c1cc([N+](=O)[O-])ccc1O,-56.7*,Rh110 interf act=-1.1;Apaf-1 act conf=21.1
O=C(/C=C/c1ccoc1)c1ccccc1O,-133.5*,Rh110 interf act=-0.9;Apaf-1 act conf=9.0
N#CC1=C(N)C(C#N)(C#N)[C@H](c2ccoc2)[C@H]2CN(Cc3ccccc3)CC=C12,59.1,
CC1CC(=O)c2c(cc3c(-c4c(O)cc(O)c5c(O)c6c(cc45)OC(C)CC6=O)c(O)cc(O)c3c2O)O1 (configuration not stated),62.5,
Oc1ccc(C=Nc2cccc3ncccc23)c(O)c1,86.7,
CC(C)c1ccc(/C=N/Nc2cc(N3CCOCC3)nc(N3CCOCC3)n2)cc1,62.1,
N#Cc1ccccc1NC(=O)CN1CCN(Cc2ccccc2)CC1,-41.6*,Rh110 interf act=19.1;Apaf-1 act conf=10.9
COCCn1c(SCC(=O)NNC(=O)c2cc(Cl)ccc2OC)nnc1-c1ccncc1,48.7,
CC(C)(C)c1cc(C(=O)N/N=C/c2ccc(-c3ccccc3[N+](=O)[O-])o2)n[nH]1,41.9,
CCOC(=O)C1=C(C)Nc2nc(SCC)nn2C1c1ccc(OC)cc1 (configuration not stated),-55.6*,Rh110 interf act=15.5;Apaf-1 act conf=15.5
CCCCCCSc1ccc([C@@H]2[C@H]3C(=O)N(CC)C(=O)[C@H]3[C@]3(C(=O)OC)CCCN23)cc1,-224.6*,Rh110 interf act=5.4;Apaf-1 act conf=13.3
CCN(CC)CC(=O)Nc1c(C)cccc1C,-4.6,
Cc1ccc(S(=O)(=O)N2CCC(C(=O)OCC(=O)N(C)CC(=O)Nc3ccc(F)cc3)CC2)cc1C,51.6,
CCOc1ccc(S(=O)(=O)N2CCCCC2)cc1NC(=O)C1=COCCO1,-131.3*,Rh110 interf act=18.1;Apaf-1 act conf=19.1
CN(C)CCCNc1cc(C(C)(C)C)nc2c(-c3ccc(Cl)cc3)cnn12,58.3,
CCC(C)Nc1ccc(NC(C)CC)cc1 (configuration not stated),42.7,
COc1ccc(C(=O)/C=C/C(=O)N(CC(=O)NC2CCCCC2)CC2CCCO2)c(O)c1 (configuration not stated),49.3,
CCN(CC)CCn1c(SCC(=O)Nc2ccc3c(c2)CCC3)nc2ccccc2c1=O,50.9,
Nn1c(SCCOc2ccc(Cl)cc2)nnc1-c1cccnc1,-43.6*,Rh110 interf act=12.7;Apaf-1 act conf=15.6
CC1CCN(C2=C(NS(=O)(=O)c3ccccc3)C(=O)c3ccccc3C2=O)CC1,60.0,
COc1ccc(CN2C(=O)Cc3c2nc(N)c2c(N)nc(N4CCOCC4)c(C#N)c32)cc1,86.4,
CCC(CN(C)C)Oc1cc(NCc2ccccc2)c2ncn(C(C)C)c2c1 (configuration not stated),97.9,
SMILES,Apaf1 activ,others
COC(=O)CCC(=O)OC1(C)C(=O)C2=CN(CC(C)C)C(c3ccc(OC)cc3)=CC2=C(Br)C1=O (configuration not stated),52.0,
COc1cc([N+](=O)[O-])cc(/C=N/NC(=O)C(C)Nc2cccc3ccccc23)c1O (configuration not stated),93.2,
CCN(CC)CCCNC1=C(Cl)C(=O)c2ccccc2C1=O,50.4,
C[C@@H]1[C@H]2[C@@H]3CC[C@@H](C3)[C@H]2CN[C@H]1c1cn(Cc2ccccc2)c2ccccc12,61.6,
Cc1ccc(N=Cc2cccc(O)c2O)c(C)c1,93.3,
CCC(CO)Oc1cc(NCc2cccnc2)c2ncn(C(C)C)c2c1 (configuration not stated),62.5,
C#CCOCCOCCOCCNc1nc(N2CCN(C(=O)CCCCCCCCCCNC(=O)Cn3cc(C[C@@H](C)O)nn3)CC2)nc(N2CCN(C(=O)CCCCCCCCCCNC(=O)[C@H](CCCCN)n3cc(C[C@@H](C)CC)nn3)CC2)n1,70.5,
CCN1CCN(S(=O)(=O)c2ccc(Cl)c(C(=O)Nc3ccccc3N3CCCC3)c2)CC1,-74.2*,Rh110 interf act=10.8;Apaf-1 act conf=12.7
CC(C)Oc1ccc(C(=O)NC2(C(F)(F)F)NC(=O)N(CCCc3ccccc3)C2=O)cc1 (configuration not stated),-44.5*,Rh110 interf act=6.4;Apaf-1 act conf=16.6
CC(C)N1CCc2c(sc(NC(=O)c3ccc(S(=O)(=O)N4CCc5ccccc54)cc3)c2C(N)=O)C1,45.6,
O=C(Nc1ccc(-c2nc3ccc(NC(=O)c4cccs4)cc3[nH]2)cc1)c1cccs1,68.9,
CC(=O)c1c(-c2ccccc2)c2cc(Cl)ccc2[nH]c1=O,-49.2*,Rh110 interf act=-1.9;Apaf-1 act conf=8.4
CC(C)(C)C(=O)NC1=NN(c2c(Cl)cc(Cl)cc2Cl)C(=O)C1,67.6,
Nc1c(O)cccc1C(=O)O,53.4,
CCOC(=O)C1CCN(C(=O)c2ccccc2NS(=O)(=O)c2ccccc2)CC1,-496.4*,Rh110 interf act=16.2;Apaf-1 act conf=18.6
CN1CCN(c2ccc(NC(=O)COc3ccccc3)cc2Cl)CC1,49.5,
Cc1cc(/C=N/n2cnnc2)c(C)n1-c1ccc(OCc2ccc(Cl)cc2Cl)cc1,45.6,
COc1ccc(N2CCN(C(=O)c3ccc(COc4ccc5c(C)cc(=O)oc5c4)cc3)CC2)cc1,57.7,
COc1ccc(C2(c3ccc(OC)cc3)NC(=O)N(CC(=O)Nc3ccc(N4CCOCC4)cc3)C2=O)cc1,40.9,
Cc1ccc(N2C(=O)[C@@H]3[C@H](C2=O)C2c4ccccc4C=CN2[C@@H]3C(=O)c2ccco2)c(C)c1 (some centres not stated),87.0,
COc1cc(OC)c2c(-c3ccccc3)cc(=O)oc2c1C(CCN1CCOCC1)c1ccc(N(C)C)cc1 (configuration not stated),51.5,
COc1ccc(OCCNc2c([N+](=O)[O-])c(=O)oc3ccccc23)cc1,73.3,
COc1ccc(OCC(NS(=O)(=O)c2ccc(-n3cnnn3)cc2)C(C)C)cc1 (configuration not stated),-424.1*,Rh110 interf act=12.9;Apaf-1 act conf=5.8
COC(=O)C1=C(C)N(Cc2ccccc2)C(=NCCc2ccccn2)N[C@H]1c1cccc(C(F)(F)F)c1,48.4,
CC1=NN(c2ccccc2)C(=O)/C1=C/c1ccc[nH]1,-138.2*,Rh110 interf act=3.0;Apaf-1 act conf=12.0
SMILES,Apaf1 activ,others
COc1ccc(C[C@H]2CN3C(=NC[C@H]3Cc3ccccc3)N2CCNC(=O)c2ccc(C)c(Br)c2)cc1,42.9,
O=C(C1CCCCC1)N(Cc1ccccc1)c1ccccn1,-153.8*,Rh110 interf act=-5.3;Apaf-1 act conf=1.6
C[C@H](NC(=O)c1ccc(C(C)(C)C)cc1)C(=O)N1CCN(C/C=C/c2ccccc2)CC1,42.7,
CC1=NN(Cc2ccccc2)C(=O)C1,64.9,
COCCN(C(=O)COC(=O)/C=C/c1ccc(C(F)(F)F)cc1)c1c(N)n(Cc2ccccc2)c(=O)[nH]c1=O,44.2,
CCOc1cc(CNc2ccc3cn[nH]c3c2)ccc1OC,85.5,
CC1=NN(c2cccc(Cl)c2)C(=O)C1,74.8,
